Series [1] deals with Rattus norvegicus. The series can be described thus: Antiarthritic activity in Lewis rat collagen-induced arthritis model assessed as reversal of paw swelling at 3 to 30 mg/kg, po qd administered on day 15 post immunization measured after day 28. The class given is functional, organism-based. The gist of the method: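 Collagen arthritis in female Lewis rats (porcine collagen day 0, boost day 7); swollen-joint rats randomized and given oral doses of 3, 10 or 30 mg/kg once daily, days 15–28. Swelling scored visually three times a week, per paw 0−3 metatarsal plus 0−3 ankle, composite 0−12 per rat; group means calculated.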

Series [2] concerns Rattus norvegicus. Kind of series: Dose normalized AUC in Sprague-Dawley rat at 3 mg/kg, po administered as cassette dosing. In kind it is ADME, organism-based. Further details: dose 3 mg/kg, route oral. The conditions noted are these: in vivo. The procedure, abridged:
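Rat PK: i.v. 1 mg/kg in NMP/PEG200 (3:7); p.o. 3 mg/kg in CMC/water/Tween (0.5:99:0.5). Exposure values dose normalized.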

Series [3] deals with Tyrosine-protein kinase SYK (Homo sapiens, UniProt P43405). Kind of series: Inhibition of Syk in anti-igM stimulated human Ramos B cells assessed as phospho-BLNK level preincubated for 30 mins followed by anti-IgM stimulation measured after 15 mins by flow cytometric analysis. In kind it is cell-based.
Series [4] has as its system Rattus norvegicus. Kind of series: Increase in body weight gain in Lewis rat collagen-induced arthritis model at 3 to 30 mg/kg, po qd administered on day 15 post immunization measured up to day 28. The class given is functional, organism-based. The gist of the method:
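Lewis rats with collagen-induced arthritis, randomized once joints swelled and given 3, 10 or 30 mg/kg p.o. once daily from day 15 to 28; animals weighed regularly throughout, compared against vehicle-treated rats.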

Series [5] is filed under the species Canis familiaris. The series can be described thus: Toxicity in dog assessed as prolongation of QT interval by telemetry study. The class given is organism-based, Canis lupus familiaris. The conditions noted are these: in vivo.
Series [6] in a line: Drug uptake in Lewis rat blood at 22 mg/kg, po measured after 4 hrs. The class given is ADME, organism-based. The conditions noted are these: read-out: Drug uptake. Also on record: dose 22 mg/kg, route oral. The procedure, abridged: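 Single oral dose of 22 mg/kg to Lewis rats; blood sampled at 2, 4 and 24 h after dosing for compound level and ex vivo FcγR-induced phospho-SLP76 in peripheral blood monocytes.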

The target in series [7] is T1, Tyrosine-protein kinase Mer (Homo sapiens, UniProt Q12866).
T1 sequence (Q12866 whole entry): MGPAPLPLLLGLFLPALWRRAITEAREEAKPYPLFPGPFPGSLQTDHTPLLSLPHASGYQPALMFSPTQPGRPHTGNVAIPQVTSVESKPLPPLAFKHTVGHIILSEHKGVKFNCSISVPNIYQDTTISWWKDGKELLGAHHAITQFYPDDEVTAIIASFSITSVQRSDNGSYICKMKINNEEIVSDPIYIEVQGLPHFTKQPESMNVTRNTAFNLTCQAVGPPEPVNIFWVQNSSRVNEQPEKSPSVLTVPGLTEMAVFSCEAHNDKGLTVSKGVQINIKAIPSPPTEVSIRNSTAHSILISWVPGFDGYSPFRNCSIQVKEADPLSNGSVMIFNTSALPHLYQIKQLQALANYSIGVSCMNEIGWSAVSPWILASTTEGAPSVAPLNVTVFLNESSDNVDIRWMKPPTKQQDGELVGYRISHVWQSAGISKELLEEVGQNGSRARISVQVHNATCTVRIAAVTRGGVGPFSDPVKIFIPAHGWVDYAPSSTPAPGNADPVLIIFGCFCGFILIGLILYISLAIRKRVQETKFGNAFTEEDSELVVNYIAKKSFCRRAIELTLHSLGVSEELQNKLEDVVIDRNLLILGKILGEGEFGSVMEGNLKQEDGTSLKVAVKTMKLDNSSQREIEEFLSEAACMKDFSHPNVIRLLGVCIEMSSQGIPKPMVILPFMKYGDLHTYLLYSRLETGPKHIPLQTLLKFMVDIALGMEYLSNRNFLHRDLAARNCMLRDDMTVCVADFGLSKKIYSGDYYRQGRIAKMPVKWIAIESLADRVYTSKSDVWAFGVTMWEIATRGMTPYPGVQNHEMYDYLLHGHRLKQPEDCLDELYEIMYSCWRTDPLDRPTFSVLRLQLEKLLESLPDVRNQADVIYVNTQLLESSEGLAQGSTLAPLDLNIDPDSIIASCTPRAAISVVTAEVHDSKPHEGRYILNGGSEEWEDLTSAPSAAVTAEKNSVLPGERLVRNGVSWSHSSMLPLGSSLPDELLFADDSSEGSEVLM
Kind of series: Competitive binding affinity to human MERTK.

In series [8] the test system is Canis familiaris. The series can be described thus: Dose normalized AUC in Beagle dog at 0.1 mg/kg, iv. The conditions noted are these: in vivo. The class given is ADME, organism-based, Canis lupus familiaris. Also on record: dose 0.1 mg/kg, route intravenous. The gist of the method: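 One-in-one dosing in Beagle dogs: i.v. 0.1 mg/kg in NMP/PEG200 (3:7); p.o. 0.3 mg/kg in MC/water (0.5:99.5). Exposure values dose normalized.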

The target of series [9] is Interleukin-1 receptor-associated kinase 1 (Homo sapiens, UniProt P51617). The series can be described thus: Competitive binding affinity to human IRAK1.
Series [10] deals with Voltage-gated inwardly rectifying potassium channel KCNH2 (Homo sapiens, UniProt Q12809). Kind of series: Inhibition of human ERG expressed in CHO cells by automated Qpatch clamp assay. In kind it is cell-based. (In patch-clamp work, channel activity is measured electrically.)
In series [11] the test system is Rattus norvegicus. Kind of series: Antiarthritic activity in Lewis rat collagen-induced arthritis model assessed as reduction of inflammatory cell infiltration in hind paw at 3 to 30 mg/kg, po qd administered on day 15 post immunization measured after day 28 by Giemsa/safranin O staining-based assay. In kind it is functional, organism-based. The gist of the method:
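Female Lewis rats (140−160 g), arthritis induced by porcine collagen immunization (day 0) and boost (day 7); rats with swollen joints randomized, dosed orally once daily from day 15 to day 28. Hind paws taken on day 28, fixed in 10% buffered formalin for 48 h, decalcified over 16 days, paraffin-embedded; 3 μm sections stained with Giemsa and safranin O and scored.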

Activity calls are given as the source filed them. The calls are words filed in the database; no cut-off is given here.

This note sets out measurements from ChEMBL document CHEMBL3414433, “Discovery and profiling of a selective and efficacious Syk inhibitor” (J Med Chem, 2015).

Chain of Voltage-gated inwardly rectifying potassium channel KCNH2 (Q12809 whole entry): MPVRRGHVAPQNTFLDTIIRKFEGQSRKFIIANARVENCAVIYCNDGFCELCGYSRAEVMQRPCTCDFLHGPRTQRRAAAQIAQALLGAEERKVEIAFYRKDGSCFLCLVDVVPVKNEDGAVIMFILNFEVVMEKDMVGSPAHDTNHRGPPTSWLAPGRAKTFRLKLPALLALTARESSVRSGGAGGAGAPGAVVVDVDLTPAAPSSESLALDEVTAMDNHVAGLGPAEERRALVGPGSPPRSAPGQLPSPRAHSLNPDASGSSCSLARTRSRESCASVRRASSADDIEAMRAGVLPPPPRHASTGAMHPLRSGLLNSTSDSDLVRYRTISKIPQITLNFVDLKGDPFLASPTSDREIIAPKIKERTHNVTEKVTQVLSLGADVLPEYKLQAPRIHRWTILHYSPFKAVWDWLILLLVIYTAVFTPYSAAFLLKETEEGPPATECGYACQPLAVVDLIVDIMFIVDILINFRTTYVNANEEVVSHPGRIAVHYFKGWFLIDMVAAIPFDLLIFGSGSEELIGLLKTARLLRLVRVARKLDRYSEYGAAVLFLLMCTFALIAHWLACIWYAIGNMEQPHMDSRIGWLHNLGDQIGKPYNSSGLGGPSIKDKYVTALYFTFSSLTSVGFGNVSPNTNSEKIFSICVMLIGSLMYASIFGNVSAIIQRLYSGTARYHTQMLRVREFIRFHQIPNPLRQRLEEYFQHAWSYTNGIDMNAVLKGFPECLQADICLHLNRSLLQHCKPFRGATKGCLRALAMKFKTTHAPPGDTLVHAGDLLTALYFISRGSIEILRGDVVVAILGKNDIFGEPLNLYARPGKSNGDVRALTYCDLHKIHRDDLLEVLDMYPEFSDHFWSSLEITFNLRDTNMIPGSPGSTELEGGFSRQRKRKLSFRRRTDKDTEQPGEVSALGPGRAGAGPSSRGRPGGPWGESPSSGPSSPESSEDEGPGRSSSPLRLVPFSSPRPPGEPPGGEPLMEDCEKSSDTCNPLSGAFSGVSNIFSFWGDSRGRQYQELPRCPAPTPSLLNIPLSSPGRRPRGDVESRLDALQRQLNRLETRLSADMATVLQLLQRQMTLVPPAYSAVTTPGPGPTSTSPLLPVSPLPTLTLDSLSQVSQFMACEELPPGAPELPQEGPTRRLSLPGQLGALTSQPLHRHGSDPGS
Chain of Interleukin-1 receptor-associated kinase 1 (P51617 whole entry): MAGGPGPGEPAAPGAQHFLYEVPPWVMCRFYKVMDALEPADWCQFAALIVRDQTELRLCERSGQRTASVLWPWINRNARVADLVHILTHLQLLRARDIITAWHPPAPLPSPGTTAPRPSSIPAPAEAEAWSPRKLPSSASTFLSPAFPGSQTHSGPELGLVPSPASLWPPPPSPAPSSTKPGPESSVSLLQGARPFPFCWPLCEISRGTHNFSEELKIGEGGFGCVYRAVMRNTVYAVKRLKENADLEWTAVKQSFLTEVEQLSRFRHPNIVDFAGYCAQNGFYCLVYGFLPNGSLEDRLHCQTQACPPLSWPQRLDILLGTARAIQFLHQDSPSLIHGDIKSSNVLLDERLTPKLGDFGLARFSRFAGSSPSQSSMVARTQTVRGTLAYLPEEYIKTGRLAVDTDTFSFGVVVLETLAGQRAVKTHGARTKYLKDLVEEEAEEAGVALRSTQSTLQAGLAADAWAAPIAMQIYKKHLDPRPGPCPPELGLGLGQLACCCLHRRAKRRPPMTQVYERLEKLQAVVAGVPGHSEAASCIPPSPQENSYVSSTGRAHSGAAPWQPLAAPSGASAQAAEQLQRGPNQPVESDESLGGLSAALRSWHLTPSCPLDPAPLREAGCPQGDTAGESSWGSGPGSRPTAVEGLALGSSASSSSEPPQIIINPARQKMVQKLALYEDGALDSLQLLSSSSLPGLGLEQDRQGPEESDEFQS

The term IC50 denotes the concentration at which inhibition is half-maximal. What is called Kd is the concentration at which binding is half-saturated. Low values mean a tighter complex, high ones a looser complex. `NC(=O)c1nnc(N[C@@H]2CCCC[C@@H]2N)nc1Nc1cccc2cc[nH]c12`: the result with Rattus norvegicus [1], in the series on Rattus norvegicus [4] and in the series with Rattus norvegicus [11] was Active. For the same compound, the figures for the AUC/dose in the series with Rattus norvegicus [2] and in the series on Canis familiaris [8] were 877 nM·h and 3414 nM·h, respectively. Also, the IC50 in [3] stood at 99 nM; in series [10], 25900 nM. Also, in the series listed under Canis familiaris [5], the Activity result is recorded as “Non-toxic”. For the same compound, the concentration at 4 h in [6] was found to be 1100 nM. Besides, the figures for the Kd in series [7] and in series [9] were 150 nM and 67 nM, respectively.
